ChEMBL document CHEMBL3045023, “Design, synthesis, and antiviral activity evaluation of phenanthrene-based antofine derivatives” (2012)

Each molecule was assayed on Tobacco mosaic virus (assay: Antiviral activity against Tobacco mosaic virus (TMV) inoculation on Nicotiana tabacum L. whole leaves assessed as virus inactivation effect at 500 ug/mL measured 3 to 4 days post inoculation). Conditions: not given.
Format: functional
In short: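 TMV was mixed with an equal volume of compound solution for 30 min. The mixture was inoculated on the left half of N. tabacum L. leaves, and virus mixed with solvent on the right half as control. Local lesions were recorded 3–4 days post-inoculation, in triplicate. Inhibition % was calculated from average lesion numbers versus control.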

Point of comparison: COc1cc2cc(CN3CCCCC3)c3cc(OC)c(OC)cc3c2cc1OC, Activity 30%. Against it:
- COc1cc2cc(C(=O)N3CCC[C@H]3C=O)c3cc(OC)c(OC)cc3c2cc1OC — lower, 15.2%
- COc1cc2cc(C(=O)N3CCC[C@H]3CBr)c3cc(OC)c(OC)cc3c2cc1OC — lower, 27.6%
- COc1ccc(/C=C(/C(=O)O)c2ccc(OC)c(OC)c2)cc1OC — lower, 4.1%
- COC(=O)[C@@H]1CCCN1C(=O)/C(=C/c1ccc(OC)c(OC)c1)c1ccc(OC)c(OC)c1 — lower, 21.1%
- COc1ccc(/C=C(/C(=O)N2CCC[C@H]2CO)c2ccc(OC)c(OC)c2)cc1OC — lower, 20.9%
- COc1cc2c(Br)c(CBr)c3cc(OC)c(OC)cc3c2cc1OC — lower, 4.3%
- COc1cc2c(Br)c(CN3CCC[C@H]3C(=N)OC(C)(C)C)c3cc(OC)c(OC)cc3c2cc1OC — higher, 36.6%
- COc1cc2cc(CN3C(=O)CC[C@H]3C(=O)OC(C)(C)C)c3cc(OC)c(OC)cc3c2cc1OC — lower, 27.1%
- COc1cc2cc(CN3C(=O)CC[C@H]3C(=O)O)c3cc(OC)c(OC)cc3c2cc1OC — higher, 33.7%
- COc1cc2cc(CN3CCC[C@H]3CO)c3cc(OC)c(OC)cc3c2cc1OC — lower, 17.4%
- COc1cc2cc(CN3CCC[C@H]3CBr)c3cc(OC)c(OC)cc3c2cc1OC — lower, 20.3%
- COC(=O)[C@@H]1CCCN1Cc1c(Br)c2cc(OC)c(OC)cc2c2cc(OC)c(OC)cc12 — lower, 21.4%
- COc1cc2c(Br)c(CN3CCC[C@H]3C(=O)O)c3cc(OC)c(OC)cc3c2cc1OC — lower, 17%
- COc1cc2c(Br)c(CN3CCC[C@H]3C(N)=O)c3cc(OC)c(OC)cc3c2cc1OC — higher, 42.1%
- COc1cc2c(Br)c(CN3CCC[C@@H]3C(N)=O)c3cc(OC)c(OC)cc3c2cc1OC — lower, 0%
- COc1ccc2c(Br)c(CN3CCC[C@H]3C(N)=O)c3cc(OC)c(OC)cc3c2c1 — lower, 12.3%
- COc1cc2cc(C(=O)O)c3cc(OC)c(OC)cc3c2cc1OC — lower, 4.2%
- COc1cc2cc(C(=O)N3CCCCC3)c3cc(OC)c(OC)cc3c2cc1OC — lower, 24.5%
- NC(=O)c1ncn([C@@H]2O[C@H](CO)[C@@H](O)[C@H]2O)n1 [RIBAVIRIN] — higher, 32.1%

What follows are molecules tested on Tobacco mosaic virus (assay: Antiviral activity against Tobacco mosaic virus (TMV) inoculation on Nicotiana tabacum L. whole leaves assessed as virus infection protective effect at 500 ug/mL measured 3 to 4 days post inoculation). Conditions: not given.
Format: functional
In short: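 On N. tabacum L. leaves of the same age, compound was smeared on the left half and solvent on the right half as control. After 12 h, leaves were dusted with silicon carbide, brush-inoculated with TMV (6 × 10−3 mg/mL), then washed. Local lesions were counted 3–4 days later, in triplicate. Inhibition % was calculated from average lesion numbers versus control.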

Point of comparison: COc1cc2cc(CN3CCC[C@H]3CO)c3cc(OC)c(OC)cc3c2cc1OC, Activity 25.2%. Against it:
- COc1cc2cc(C(=O)N3CCC[C@H]3C=O)c3cc(OC)c(OC)cc3c2cc1OC — lower, 21.4%
- COc1cc2cc(C(=O)N3CCC[C@H]3CBr)c3cc(OC)c(OC)cc3c2cc1OC — higher, 36.9%
- COc1ccc(/C=C(/C(=O)O)c2ccc(OC)c(OC)c2)cc1OC — lower, 1.9%
- COC(=O)[C@@H]1CCCN1C(=O)/C(=C/c1ccc(OC)c(OC)c1)c1ccc(OC)c(OC)c1 — lower, 23.6%
- COc1ccc(/C=C(/C(=O)N2CCC[C@H]2CO)c2ccc(OC)c(OC)c2)cc1OC — lower, 19.3%
- COc1cc2c(Br)c(CBr)c3cc(OC)c(OC)cc3c2cc1OC — lower, 5.2%
- COc1cc2c(Br)c(CN3CCC[C@H]3C(=N)OC(C)(C)C)c3cc(OC)c(OC)cc3c2cc1OC — higher, 42.2%
- COc1cc2cc(CN3C(=O)CC[C@H]3C(=O)OC(C)(C)C)c3cc(OC)c(OC)cc3c2cc1OC — lower, 23.5%
- COc1cc2cc(CN3C(=O)CC[C@H]3C(=O)O)c3cc(OC)c(OC)cc3c2cc1OC — higher, 35.3%
- COc1cc2cc(CN3CCC[C@H]3CBr)c3cc(OC)c(OC)cc3c2cc1OC — lower, 21.1%
- COc1cc2cc(CN3CCCCC3)c3cc(OC)c(OC)cc3c2cc1OC — higher, 35.9%
- COC(=O)[C@@H]1CCCN1Cc1c(Br)c2cc(OC)c(OC)cc2c2cc(OC)c(OC)cc12 — higher, 33.3%
- COc1cc2c(Br)c(CN3CCC[C@H]3C(=O)O)c3cc(OC)c(OC)cc3c2cc1OC — lower, 10.2%
- COc1cc2c(Br)c(CN3CCC[C@H]3C(N)=O)c3cc(OC)c(OC)cc3c2cc1OC — higher, 39.5%
- COc1cc2c(Br)c(CN3CCC[C@@H]3C(N)=O)c3cc(OC)c(OC)cc3c2cc1OC — lower, 15.3%
- COc1ccc2c(Br)c(CN3CCC[C@H]3C(N)=O)c3cc(OC)c(OC)cc3c2c1 — higher, 32.4%
- COc1cc2cc(C(=O)O)c3cc(OC)c(OC)cc3c2cc1OC — lower, 4.8%
- COc1cc2cc(C(=O)N3CCCCC3)c3cc(OC)c(OC)cc3c2cc1OC — higher, 30.6%
- NC(=O)c1ncn([C@@H]2O[C@H](CO)[C@@H](O)[C@H]2O)n1 [RIBAVIRIN] — higher, 34.2%

Each molecule was assayed on Tobacco mosaic virus (assay: Antiviral activity against Tobacco mosaic virus (TMV) inoculation on Nicotiana tabacum L. whole leaves assessed as virus infection curative effect at 500 ug/mL measured 3 to 4 days post inoculation). Conditions: not given.
Format: functional
In short: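 Whole N. tabacum L. leaves of the same age were inoculated with TMV (6.0 × 10−3 mg/mL), then washed and dried. Compound was then smeared on the left half and solvent on the right half as control. Local lesions were counted 3–4 days post-inoculation, in triplicate. Inhibition % was calculated from average lesion numbers versus control.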

Point of comparison: COC(=O)[C@@H]1CCCN1Cc1c(Br)c2cc(OC)c(OC)cc2c2cc(OC)c(OC)cc12, Activity 27.8%. Against it:
- COc1cc2cc(C(=O)N3CCC[C@H]3C=O)c3cc(OC)c(OC)cc3c2cc1OC — lower, 20.3%
- COc1cc2cc(C(=O)N3CCC[C@H]3CBr)c3cc(OC)c(OC)cc3c2cc1OC — lower, 26.7%
- COc1ccc(/C=C(/C(=O)O)c2ccc(OC)c(OC)c2)cc1OC — lower, 2.7%
- COC(=O)[C@@H]1CCCN1C(=O)/C(=C/c1ccc(OC)c(OC)c1)c1ccc(OC)c(OC)c1 — lower, 17.2%
- COc1ccc(/C=C(/C(=O)N2CCC[C@H]2CO)c2ccc(OC)c(OC)c2)cc1OC — lower, 18.1%
- COc1cc2c(Br)c(CBr)c3cc(OC)c(OC)cc3c2cc1OC — lower, 1.8%
- COc1cc2c(Br)c(CN3CCC[C@H]3C(=N)OC(C)(C)C)c3cc(OC)c(OC)cc3c2cc1OC — higher, 40.3%
- COc1cc2cc(CN3C(=O)CC[C@H]3C(=O)OC(C)(C)C)c3cc(OC)c(OC)cc3c2cc1OC — lower, 16.8%
- COc1cc2cc(CN3C(=O)CC[C@H]3C(=O)O)c3cc(OC)c(OC)cc3c2cc1OC — lower, 25.6%
- COc1cc2cc(CN3CCC[C@H]3CO)c3cc(OC)c(OC)cc3c2cc1OC — lower, 23.5%
- COc1cc2cc(CN3CCC[C@H]3CBr)c3cc(OC)c(OC)cc3c2cc1OC — lower, 16.3%
- COc1cc2cc(CN3CCCCC3)c3cc(OC)c(OC)cc3c2cc1OC — higher, 35.2%
- COc1cc2c(Br)c(CN3CCC[C@H]3C(=O)O)c3cc(OC)c(OC)cc3c2cc1OC — lower, 13.5%
- COc1cc2c(Br)c(CN3CCC[C@H]3C(N)=O)c3cc(OC)c(OC)cc3c2cc1OC — higher, 36.6%
- COc1cc2c(Br)c(CN3CCC[C@@H]3C(N)=O)c3cc(OC)c(OC)cc3c2cc1OC — lower, 12.2%
- COc1ccc2c(Br)c(CN3CCC[C@H]3C(N)=O)c3cc(OC)c(OC)cc3c2c1 — higher, 30.7%
- COc1cc2cc(C(=O)O)c3cc(OC)c(OC)cc3c2cc1OC — lower, 3.6%
- COc1cc2cc(C(=O)N3CCCCC3)c3cc(OC)c(OC)cc3c2cc1OC — higher, 28.9%
- NC(=O)c1ncn([C@@H]2O[C@H](CO)[C@@H](O)[C@H]2O)n1 [RIBAVIRIN] — higher, 34.5%

These molecules were tested on Tobacco mosaic virus (assay: Antiviral activity against Tobacco mosaic virus (TMV) assessed as inhibition of viral growth at 500 ug/mL). Conditions: read-out: GI.
Format: functional
In short: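 Leaves of 5–6-growth-stage tobacco were rub-inoculated with TMV juice (5.88 × 10−2 μg/mL), then cut into halves along the main vein. One half was immersed in 500 μg/mL compound and the other in double-distilled water, each for 20 min. Halves were cultured at 25 °C for 72 h, with at least 3 replicates. Inhibition % = (control − treated average lesion number)/control × 100.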

Point of comparison: COc1cc2c(Br)c(CBr)c3cc(OC)c(OC)cc3c2cc1OC, inhibition of growth at 500 µg/mL 6.1%. Against it:
- O=C1NCNC(=O)N1 — higher, 50%
- CC(=O)N1CN(C(C)=O)C(=O)NC1=O — higher, 50%
- COc1cc2cc(C(=O)N3CCC[C@H]3C=O)c3cc(OC)c(OC)cc3c2cc1OC — higher, 22.2%
- COc1cc2cc(C(=O)N3CCC[C@H]3CBr)c3cc(OC)c(OC)cc3c2cc1OC — higher, 21.9%
- COc1ccc(/C=C(/C(=O)O)c2ccc(OC)c(OC)c2)cc1OC — lower, 2.3%
- COC(=O)[C@@H]1CCCN1C(=O)/C(=C/c1ccc(OC)c(OC)c1)c1ccc(OC)c(OC)c1 — higher, 17.5%
- COc1ccc(/C=C(/C(=O)N2CCC[C@H]2CO)c2ccc(OC)c(OC)c2)cc1OC — higher, 11.7%
- COc1cc2c(Br)c(CN3CCC[C@H]3C(=N)OC(C)(C)C)c3cc(OC)c(OC)cc3c2cc1OC — higher, 39.7%
- COc1cc2cc(CN3C(=O)CC[C@H]3C(=O)OC(C)(C)C)c3cc(OC)c(OC)cc3c2cc1OC — higher, 14.2%
- COc1cc2cc(CN3C(=O)CC[C@H]3C(=O)O)c3cc(OC)c(OC)cc3c2cc1OC — higher, 32.4%
- COc1cc2cc(CN3CCC[C@H]3CO)c3cc(OC)c(OC)cc3c2cc1OC — higher, 15.9%
- COc1cc2cc(CN3CCC[C@H]3CBr)c3cc(OC)c(OC)cc3c2cc1OC — higher, 32.1%
- COc1cc2cc(CN3CCCCC3)c3cc(OC)c(OC)cc3c2cc1OC — higher, 38.4%
- COC(=O)[C@@H]1CCCN1Cc1c(Br)c2cc(OC)c(OC)cc2c2cc(OC)c(OC)cc12 — higher, 19.6%
- COc1cc2c(Br)c(CN3CCC[C@H]3C(=O)O)c3cc(OC)c(OC)cc3c2cc1OC — higher, 20.4%
- COc1cc2c(Br)c(CN3CCC[C@H]3C(N)=O)c3cc(OC)c(OC)cc3c2cc1OC — higher, 44.3%
- COc1cc2c(Br)c(CN3CCC[C@@H]3C(N)=O)c3cc(OC)c(OC)cc3c2cc1OC — higher, 10.5%
- COc1ccc2c(Br)c(CN3CCC[C@H]3C(N)=O)c3cc(OC)c(OC)cc3c2c1 — higher, 35.5%
- COc1cc2cc(C(=O)O)c3cc(OC)c(OC)cc3c2cc1OC — lower, 0%
- COc1cc2cc(C(=O)N3CCCCC3)c3cc(OC)c(OC)cc3c2cc1OC — higher, 32.5%
- NC(=O)c1ncn([C@@H]2O[C@H](CO)[C@@H](O)[C@H]2O)n1 [RIBAVIRIN] — higher, 38.5%
